Assay results taken from ChEMBL document CHEMBL1649387, “Synthesis and evaluation of quinonoid compounds against tumor cell lines” (Eur J Med Chem, 2011).

Key:
[1] = test system: MDA-MB-435; assay: Cytotoxicity against human MDA-MB-435 cells after 72 hrs by MTT assay; format: functional, cell-based; details: MDA-MB-435, 72 h
[2] = test system: HCT-8; assay: Cytotoxicity against human HCT8 cells after 72 hrs by MTT assay; format: functional, cell-based; details: HCT-8, 72 h
[3] = test system: PBMC; assay: Cytotoxicity against human PBMC cells after 72 hrs by Alamar Blue assay; format: cell-based
[4] = test system: HL-60; assay: Cytotoxicity against human HL60 cells after 72 hrs by MTT assay; format: functional, cell-based; details: HL-60, 72 h
[5] = test system: SF-295; assay: Cytotoxicity against human SF295 cells after 72 hrs by MTT assay; format: functional, cell-based; details: SF-295, 72 h
[6] = test system: HCT-8; assay: Induction of apoptosis in human HCT8 cells assessed as apoptotic nuclei at 5 uM after 24 hrs by acridine orange/ethidium bromide staining based fluorescence microscopy in presence of 1-bromoheptane; format: functional
In short: (§1)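 Cells exposed 24 h, with or without 24 h pretreatment with 1-bromoheptane. Cell suspension mixed with acridine orange/ethidium bromide (each 100 in PBS) and spread on slide. 300 cells counted per point by fluorescence microscopy to give % apoptotic cells. Mean ± S.E.M. of three experiments.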

[7] = test system: SF-295; assay: Induction of apoptosis in human SF295 cells assessed as apoptotic nuclei at 5 uM after 24 hrs by acridine orange/ethidium bromide staining based fluorescence microscopy in presence of 1-bromoheptane; format: functional; in short: as §1
[8] = test system: SF-295; assay: Induction of apoptosis in human SF295 cells assessed as apoptotic nuclei at 5 uM after 24 hrs by acridine orange/ethidium bromide staining based fluorescence microscopy; format: functional; in short: as §1
[9] = test system: MDA-MB-435; assay: Induction of apoptosis in human MDA-MB-435 cells assessed as apoptotic nuclei at 5 uM after 24 hrs by acridine orange/ethidium bromide staining based fluorescence microscopy in presence of 1-bromoheptane; format: functional; in short: as §1
[10] = test system: HCT-8; assay: Induction of apoptosis in human HCT8 cells assessed as apoptotic nuclei at 5 uM after 24 hrs by acridine orange/ethidium bromide staining based fluorescence microscopy; format: functional; in short: as §1
[11] = test system: HL-60; assay: Induction of apoptosis in human HL60 cells assessed as apoptotic nuclei at 5 uM after 24 hrs by acridine orange/ethidium bromide staining based fluorescence microscopy in presence of 1-bromoheptane; format: functional; in short: as §1
[12] = test system: MDA-MB-435; assay: Induction of apoptosis in human MDA-MB-435 cells assessed as apoptotic nuclei at 5 uM after 24 hrs by acridine orange/ethidium bromide staining based fluorescence microscopy; format: functional; in short: as §1
[13] = test system: HL-60; assay: Induction of apoptosis in human HL60 cells assessed as apoptotic nuclei at 5 uM after 24 hrs by acridine orange/ethidium bromide staining based fluorescence microscopy; format: functional; in short: as §1

Compound	IC50 [1]	IC50 [2]	IC50 [3]	IC50 [4]	IC50 [5]	Activity [6]	Activity [7]	Activity [8]	Activity [9]	Activity [10]	Activity [11]	Activity [12]	Activity [13]
COc1cc(-c2nc3ccc4c(c3[nH]2)C(=O)c2ccccc2C4=O)ccc1O	> 13.6 µM	> 13.6 µM	> 13.6 µM	> 13.6 µM	> 13.6 µM								
O=C1c2ccccc2C(=O)c2c1ccc1nc(-c3ccc(F)cc3)[nH]c21	> 14.6 µM	> 14.6 µM	> 14.6 µM	> 14.6 µM	> 14.6 µM								
CCCC1=C(O)C(=O)c2ccccc2C1=O	> 23.1 µM	> 23.1 µM	> 23.1 µM	> 23.1 µM									
COc1ccc(-c2cn([C@H]3C4=C(OC(C)(C)[C@@H]3Br)c3ccccc3C(=O)C4=O)nn2)cc1	1.92 µM	3.21 µM	2.52 µM	1.88 µM	3.01 µM								
CC1=C(OC2(C)C(=O)c3ccccc3C2=O)C(=O)c2ccccc2C1=O	> 14.4 µM	> 14.4 µM	> 14.4 µM	> 14.4 µM	> 14.4 µM								
CC(C)CCC1=C(OC2(CCC(C)C)C(=O)C(=O)c3ccccc3C2=O)C(=O)c2ccccc2C1=O (stereo not given)	> 10.3 µM	> 10.3 µM	> 10.3 µM	> 10.3 µM	> 10.3 µM	11.46%	8.01%	7.94%	7.44%	8.71%	4.17%	9.51%	8.13%
O=C1c2ccccc2C(=O)c2c1ccc1nc(-c3cccc(O)c3)[nH]c21	> 14.7 µM	> 14.7 µM	> 14.7 µM	> 14.7 µM	> 14.7 µM	7.25%	9.66%	13.51%	13.75%	12.73%	8.17%	12.51%	10.49%
CC1(C)OC2=C(C(=O)C(=O)c3ccccc32)[C@H](n2cc(-c3ccc(Br)cc3)nn2)[C@H]1Br	1.99 µM	2.24 µM	4.01 µM	1.67 µM	2.33 µM								
O=C1c2ccccc2C(=O)c2c1ccc1nc(-c3ccccc3)[nH]c21	> 15.4 µM	> 15.4 µM	> 15.4 µM	> 15.4 µM	> 15.4 µM	8.11%	9.17%	7.32%	11.44%	10.35%	8.37%	9.02%	12.59%
CCCC1=C(OC2(CCC)C(=O)C(=O)C3=C(CCCC3)C2=O)C(=O)C2=C(CCCC2)C1=O (stereo not given)	> 11.4 µM	> 11.4 µM	> 11.4 µM	> 11.4 µM	> 11.4 µM	11.7%	13.97%	11.73%	12.09%	9.27%	11.04%	8.56%	9.13%
Cc1ccccc1-c1nc2ccc3c(c2[nH]1)C(=O)c1ccccc1C3=O	> 14.8 µM	> 14.8 µM	> 14.8 µM	> 14.8 µM	> 14.8 µM	9.17%	13.95%	11.85%	10.38%	5.33%	10.75%	6.33%	11.47%
CC(C)CCC1=C(O)C(=O)C2=C(CCCC2)C1=O	> 20.1 µM	> 20.1 µM	> 20.1 µM	> 20.1 µM	> 20.1 µM								
CC1(C)OC2=C(C(=O)C(=O)c3ccccc32)[C@H](N=[N+]=[N-])[C@H]1Br	1.54 µM	2.42 µM	3.58 µM	1.43 µM	1.93 µM								
Cc1cccc(-c2nc3ccc4c(c3[nH]2)C(=O)c2ccccc2C4=O)c1	> 14.8 µM	> 14.8 µM	> 14.8 µM	> 14.8 µM	> 14.8 µM	7.28%	7.38%	10.05%	6.17%	12.01%	6.18%	9.81%	7.33%
O=C1c2ccccc2C(=O)c2c1ccc1nc(-c3ccccc3O)[nH]c21	> 14.7 µM	3.64 µM	> 14.7 µM	> 14.7 µM	3.87 µM	4.19%	9.91%	11.73%	10.04%	6.48%	12.59%	7.39%	8.21%
CC(C)CC1=C(OC2(CC(C)C)C(=O)C(=O)c3ccccc3C2=O)C(=O)c2ccccc2C1=O (stereo not given)	> 10.9 µM	> 10.9 µM	> 10.9 µM	> 10.9 µM	> 10.9 µM								
O=C1c2ccccc2C(=O)c2c1ccc1nc(-c3cccc(F)c3)[nH]c21	> 14.6 µM	> 14.6 µM	> 14.6 µM	> 14.6 µM	> 14.6 µM								
CC1(C)OC2C(=O)c3ccccc3C(=O)C2[C@@H](N=[N+]=[N-])[C@@H]1Br (stereo not given in full)	3.97 µM	12.4 µM	11.3 µM	5.68 µM	13.8 µM								
O=C1c2ccccc2C(=O)c2c1ccc1nc(-c3ccccc3F)[nH]c21	> 14.6 µM	> 14.6 µM	> 14.6 µM	> 14.6 µM	> 14.6 µM								
CC(C)CC1=C(O)C(=O)C2=C(CCCC2)C1=O	> 21.4 µM	> 21.4 µM	> 21.4 µM	> 21.4 µM	> 21.4 µM								
CC(C)CCC1=C(O)C(=O)c2ccccc2C1=O	> 20.5 µM	> 20.5 µM	> 20.5 µM	> 20.5 µM	> 20.5 µM								
CCCC1=C(OC2(CCC)C(=O)C(=O)c3ccccc3C2=O)C(=O)c2ccccc2C1=O (stereo not given)	> 11.6 µM	> 11.6 µM	> 11.6 µM	> 11.6 µM	> 11.6 µM								
C=CCC1=C(OC2(CC=C)C(=O)C(=O)c3ccccc3C2=O)C(=O)c2ccccc2C1=O (stereo not given)	> 11.7 µM	> 11.7 µM	> 11.7 µM	> 11.7 µM	> 11.7 µM	9.37%	11.47%	8.3%	11.36%	12.52%	8.55%	7.94%	3.91%
CC(C)CC1=C(OC2(CC(C)C)C(=O)C(=O)C3=C(CCCC3)C2=O)C(=O)C2=C(CCCC2)C1=O (stereo not given)	> 10.7 µM	> 10.7 µM	> 10.7 µM	> 10.7 µM	> 10.7 µM								
CC(C)=CCC1=C(OC2(CC=C(C)C)C(=O)C(=O)c3ccccc3C2=O)C(=O)c2ccccc2C1=O (stereo not given)	> 10.4 µM	9.76 µM	> 10.4 µM	> 10.4 µM	> 10.4 µM	9.16%	7.3%	11.45%	5.82%	8.52%	8.46%	4.72%	11.17%
CC(C)CC1=C(O)C(=O)c2ccccc2C1=O	> 21.7 µM	> 21.7 µM	> 21.7 µM	> 21.7 µM	> 21.7 µM								
O=C1c2ccccc2C(=O)c2c1ccc1nc(-c3ccc(O)cc3)[nH]c21	> 14.7 µM	> 14.7 µM	> 14.7 µM	> 14.7 µM	> 14.7 µM	11.16%	10.18%	5.93%	13.07%	8.51%	14.26%	9.56%	10.7%
CC(C)CCC1=C(OC2(CCC(C)C)C(=O)C(=O)C3=C(CCCC3)C2=O)C(=O)C2=C(CCCC2)C1=O (stereo not given)	> 10.1 µM	> 10.1 µM	> 10.1 µM	> 10.1 µM	> 10.1 µM	10.33%	12.06%	8.33%	13.72%	5.85%	10.62%	8.38%	10.21%
CCCC1=C(O)C(=O)C2=C(CCCC2)C1=O	> 22.7 µM	3.99 µM	> 22.7 µM	> 22.7 µM	> 22.7 µM								
Cc1ccc(-c2nc3ccc4c(c3[nH]2)C(=O)c2ccccc2C4=O)cc1	> 14.8 µM	> 14.8 µM	> 14.8 µM	> 14.8 µM	> 14.8 µM	9.31%	4.17%	5.82%	12.27%	8.72%	9.62%	7.49%	5.27%
